Screening data as filed in PubChem BioAssay.
MEKK3 PB1 HTS: raises or lowers MEK5 binding to the human MEKK3 PB1 domain; binding response (% of control), % at 10 µM; hit rate 1.4% among 290,000; AID 1529; Q99759; bead-based flow cytometry, Alexa488-MEK5 binding to MEKK3; actives lie on both sides; 0 = blocked by unlabeled MEK5, 100 = vehicle;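 active means binding response more than 3 SD above or below the average of its plate-row segment, actives on both sides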;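 further: Alexa488 bead fluorescence after subtracting the streptavidin-only scavenger bead signal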
Apaf1 inhib: blocks human Apaf-1 apoptosome activity; reconstituted apoptosome caspase-3 activity, DEVD-Rh110 fluorescence; inhibition, % at 20 µM; hit rate 0.71% among 330,000; active means inhibition of at least 40% at 20 µM;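 further: plate controls were DMSO wells for no effect and DEVD-CHO caspase inhibitor wells for full effect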
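System: Apoptosome proteins | Medium: Hepes pH 7.5 with detergent and BSA | Also added: Cytochrome c trigger plus (Z-DEVD)2-Rh110 caspase-3 substrate | Incubation: 30 min compound preincubation, 50 min activation, room temperature | Detection: Rhodamine 110 fluorescence at Ex 480/Em 540 nm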
MEKK2mut PB1 HTS: signal of MEK5 binding to mutant human MEKK2 PB1 domain; hit rate 0.35% among 290,000; AID 1530; bead flow cytometry, Alexa488-MEK5 binding to MEKK2 mutant; percent response, % at 10 µM; in the data active means percent response above about 24%, passing the limit was not always enough
MEKK2 WT-MEK5: raises or lowers MEK5 binding to wildtype human MEKK2 PB1 domain | binding response (% of control), % at 10 µM | Q9Y2U5 | bead flow cytometry, Alexa488-MEK5 binding to MEKK2 WT; actives lie on both sides | AID 1531 | hit rate 1.1% among 290,000; in the data active means binding response below about 67% or above about 130%
UBC13 inh: human UBC13 polyubiquitination inhibition; P61088; UBC13 polyubiquitin chain formation, TR-FRET; inhibition, % at 20 µM; hit rate 0.47% among 330,000; AID 485273; in the data active means inhibition above about 45%, passing the limit was not always enough
Target sequence (P61088 whole entry, looked up): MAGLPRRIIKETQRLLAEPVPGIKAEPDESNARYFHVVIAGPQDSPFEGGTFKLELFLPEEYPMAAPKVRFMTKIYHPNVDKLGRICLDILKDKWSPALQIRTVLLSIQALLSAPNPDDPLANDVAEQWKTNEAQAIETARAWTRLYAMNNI
MEKK2wt confirm: raises or lowers MEK5 binding to wildtype human MEKK2, retest; shares compounds with MEKK3 PB1 HTS; bead flow cytometry, Alexa488-MEK5 binding to MEKK2 WT; actives lie on both sides; binding response (% of control), % at 10 µM; hit rate 2.4% among 5,900; AID 1892; in the data active means binding response below about 16% or above about 210%; inactive means in between
MEKK2mut-MEK5: signal of MEK5 binding to mutant human MEKK2, retest | hit rate 2% among 5,900 | shares compounds with MEKK3 PB1 HTS | AID 1893 | percent response, % at 10 µM | bead flow cytometry, Alexa488-MEK5 binding to MEKK2 mutant; in the data active means percent response mostly above about 71%, no sharp cut-off; inactive means mostly below about 38%;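 further: higher means compound restores mutant binding toward wildtype level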
MEKK3 confirm: confirmation of inhibitors of MEK5 binding to human MEKK3; shares compounds with MEKK3 PB1 HTS; bead flow cytometry, Alexa488-MEK5 binding to MEKK3; stronger effect = lower value; binding response (% of control), % at 10 µM; hit rate 1.8% among 5,900;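 active means binding response below 72% of control, or above a set upper limit, though filed actives all read lower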;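 further: 100% = DMSO only wells and 0% = binding blocked by excess unlabeled MEK5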
Casp3 UBC13 ctr: counter-screen for UBC13 inhibitors: human caspase-3 inhibition; shares compounds with UBC13 inh; Recombinant caspase-3, Caspase-Glo 3/7 luminescence, 60 min; hit rate 4% among 1,400; AID 488856; inhibition, % at 20 µM;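 active means mean inhibition across replicates above about 26%, limit read from the data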;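 further: plate controls were DMSO with caspase-3 for no effect and DMSO wells lacking enzyme for full effect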
Target sequence (P42574 whole entry, looked up): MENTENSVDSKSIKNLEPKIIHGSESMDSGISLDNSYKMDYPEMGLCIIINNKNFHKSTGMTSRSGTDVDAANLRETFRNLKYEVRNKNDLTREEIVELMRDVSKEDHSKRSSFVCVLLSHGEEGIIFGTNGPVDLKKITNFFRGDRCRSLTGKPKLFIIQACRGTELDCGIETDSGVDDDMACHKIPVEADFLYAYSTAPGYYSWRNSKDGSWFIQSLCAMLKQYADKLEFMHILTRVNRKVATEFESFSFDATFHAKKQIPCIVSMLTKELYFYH
UBC13 conf: human UBC13 polyubiquitin inhibition, confirmed; inhibition, % at 10 µM; UBC13 polyubiquitination, TR-FRET, biochemical; hit rate 68% among 1,400; shares compounds with UBC13 inh; in the data active means inhibition above about 45%
Apaf-1 inh conf2: Apaf-1 inhibition, single-dose confirmed; shares compounds with Apaf1 inhib; reconstituted apoptosome, caspase-3 DEVD-Rh110 fluorescence; inhibition, % at 20 µM; hit rate 25% among 1,800; AID 504614;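 active means mean inhibition of at least 40% at 20 µM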;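 further: plate controls were DMSO wells for no effect and DEVD-CHO caspase inhibitor control wells for full effect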
Rh110 interf inh: Rh110 signal interference in Apaf-1 inhibitor counter-screen; shares compounds with Apaf1 inhib; Rh110 fluorescence interference, quenched caspase reaction; activation (fluorescence interference), % at 20 µM; 1,800 tested, under 10 active; AID 504615;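 active means signal rise of 40% or more at 20 µM, treated as a fluorescence artifact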
The depositor's hits bear a star; . = no result given; ! = a repeat was not active; [ ] = another dose, or the depositor's remark. In the library only some 2.9% were active in any assay of this set; here they are far more common.

SMILES	MEKK3 PB1 HTS	Apaf1 inhib	MEKK2mut PB1 HTS	MEKK2 WT-MEK5	UBC13 inh	Casp3 UBC13 ctr	UBC13 conf	others
CC[C@@H](C)[C@@H]1CN([C@@H](C)CN2CCC[C@H]2CN2C(N)=NC[C@@H]2Cc2ccccc2)C(=N)N1CCCC1CCCC1	.	62*	.	.	71*	-2	73*	Apaf-1 inh conf2=2;Rh110 interf inh=-2
O=C1CCc2ccc(OCCCCN3CCN(c4cccc(Cl)c4Cl)CC3)cc2N1	113	43*	15	177*!	35	.	.	MEKK2wt confirm=1.0*[inhibitor];MEKK2mut-MEK5=-29;MEKK3 confirm=1.0*;Apaf-1 inh conf2=18;Rh110 interf inh=8
N=c1n(Cc2ccccc2)c2ccccc2n1CC(O)COc1ccc(Cl)cc1Cl (centres undefined)	111	52*	63*	220*	65*	0	91*	MEKK2wt confirm=172;MEKK2mut-MEK5=30;MEKK3 confirm=97;Apaf-1 inh conf2=38;Rh110 interf inh=-18
COc1ccc(C(=O)Nc2ccc(-c3n[nH]c(=S)o3)cc2)cc1	100	13	-5	101	1	.	.
C#CCOCCOCCOCCNc1nc(N2CCN(C(=O)C([C@@H](C)CC)n3cc(C(N)COC(=O)C(F)(F)F)nn3)CC2)nc(N2CCN(C(=O)[C@H](Cc3cc4ccccc4[nH]3)n3cc(C(N)CO)nn3)CC2)n1 (some centres undefined)	101	49*	11	143*	69*	3	29	MEKK2wt confirm=189;MEKK2mut-MEK5=58;MEKK3 confirm=108
COc1ccc(Cc2noc(-c3ccccc3)n2)cc1OC	95	0	-3	91	11	.	.
COc1cc(OC)c2c(-c3ccccc3)cc(=O)oc2c1C(CCN1CCCC(C)C1)c1ccc2c(c1)OCO2 (centres undefined)	123	56*	26*	183*	4	.	.	MEKK2wt confirm=169;MEKK2mut-MEK5=35;MEKK3 confirm=105;Apaf-1 inh conf2=19;Rh110 interf inh=11
COc1ccc(OC)c(S(=O)(=O)n2ccc(C)n2)c1	104	-7	2	99	4	.	.
CCN1CCN(Cc2ccc(NC(=O)c3cc(NC(=O)C(=O)c4c[nH]c5ccccc45)cc(OC)c3)cc2C(F)(F)F)CC1	109	41*	131*	195*	55*	-4	76*	MEKK2wt confirm=227*;MEKK2mut-MEK5=146*;MEKK3 confirm=112;Apaf-1 inh conf2=24;Rh110 interf inh=1
Cc1cc(C)nc(SCC(=O)Nc2ncc(Cc3cccc(Cl)c3)s2)n1	92	19	-3	95	10	.	.
COC(=O)c1ccc([C@@H]2C[C@H]3CN(Cc4cccnc4)C(=O)[C@]34CCCN24)cc1	97	9	-5	103	-2	.	.
C#CCOCCOCCOCCNc1nc(N2CCN(C(=O)[C@H]([C@@H](C)CC)n3cc([C@@H](N)CO)nn3)CC2)nc(N2CCN(C(=O)[C@H](Cc3cc4ccccc4[nH]3)n3cc([C@@H](N)C(C)CC)nn3)CC2)n1 (some centres undefined)	107	48*	56*	181*	60*	8	46*	MEKK2wt confirm=175;MEKK2mut-MEK5=87*;MEKK3 confirm=104
O=C(Cc1ccc(Cl)cc1)Nc1ccccc1C(=O)N1CCCCC1	102	16	4	104	1	.	.
NCCNc1ccc(C(=O)N2c3ccccc3Sc3ccccc32)cc1[N+](=O)[O-]	114	29	37*	182*	65*	-2	111*	MEKK2wt confirm=167;MEKK2mut-MEK5=48;MEKK3 confirm=111
CCN1CCN(Cc2ccc(NC(=O)c3ccc(C)c(NC(=O)C(=O)c4c[nH]c5ccccc45)c3)cc2C(F)(F)F)CC1	113	74*	95*	301*	53*	-5	96*	MEKK2wt confirm=239*;MEKK2mut-MEK5=172*;MEKK3 confirm=113;Apaf-1 inh conf2=35;Rh110 interf inh=1
Cc1onc(-c2ccccc2Cl)c1C(=O)NCc1ccc2c(c1)cc(C)n2C	59*[inhibitor]	53*	-8	43*[inhibitor]	13	.	.	MEKK2wt confirm=93;MEKK2mut-MEK5=-3;MEKK3 confirm=99;Apaf-1 inh conf2=19;Rh110 interf inh=1
CC(C)(C)NC(=O)[C@@H]1CN(Cc2cccnc2)CCN1C[C@@H](O)C[C@@H](Cc1ccccc1)C(=O)N[C@H]1c2ccccc2C[C@H]1O	101	5	0	107	-4	.	.
CCc1nnc(NC(=O)/C=C/c2cccs2)s1	102	-16	1	102	-8	.	.
O=C(O)C1Cc2[nH]cnc2C(c2cccc([N+](=O)[O-])c2)N1 (centres undefined)	105	1	0	96	0	.	.
CCN(CC)CCOC(=O)c1ccc(N/C=C(/C#N)c2nc(-c3ccc(OC)cc3)cs2)cc1	22*[inhibitor]	35	19	72	96*	0	130*	MEKK2wt confirm=212*;MEKK2mut-MEK5=31;MEKK3 confirm=84
Cc1occc1-c1nnc(SCC(=O)N2CCCC(C)C2)o1 (centres undefined)	.	0	.	.	2	.	.
CCCCCc1ccc(OCCCC[n+]2ccccc2)c(CCCCC)c1	105	59*	28	164*	59*	-4	84*	MEKK2wt confirm=158;MEKK2mut-MEK5=25;MEKK3 confirm=111;Apaf-1 inh conf2=39;Rh110 interf inh=12
O=C(c1ccc(OCCN2CCCCC2)cc1)c1c(-c2ccc(O)cc2)sc2cc(O)ccc12	111	47*	28*	201*	92*	4	102*	MEKK2wt confirm=143;MEKK2mut-MEK5=33;MEKK3 confirm=94;Apaf-1 inh conf2=8;Rh110 interf inh=-5
Oc1c(Cl)cc(Cl)cc1/C=C/c1ccc2cccc(O)c2n1	100	22	-2	97	-33	.	.
Cc1c(NC(=O)C(C)N(c2ccccc2)S(C)(=O)=O)c(=O)n(-c2ccccc2)n1C (centres undefined)	78	-6	-18	84	-5	.	.
SMILES	MEKK3 PB1 HTS	Apaf1 inhib	MEKK2mut PB1 HTS	MEKK2 WT-MEK5	UBC13 inh	Casp3 UBC13 ctr	UBC13 conf	others
Cc1ccc(C(=O)NCCN2C3=NC[C@@H](Cc4ccccc4)N3C[C@H]2Cc2ccc(O)cc2)cc1Br	107	32	52*	185*	104*	-3	93*	MEKK2wt confirm=200;MEKK2mut-MEK5=56;MEKK3 confirm=113
O=C(COC(=O)CNC(=O)c1ccc(Cl)c([N+](=O)[O-])c1)NC(=O)CN1CCCC1=O	.	0	.	.	-1	.	.
COc1ccc(C[C@H]2CN3C(=NC[C@@H]3Cc3ccccc3)N2CCNC(=O)c2ccc(C)c(Br)c2)cc1	109	65*	132*	271*	88*	1	56*	MEKK2wt confirm=200;MEKK2mut-MEK5=56;MEKK3 confirm=102;Apaf-1 inh conf2=34;Rh110 interf inh=-17
CN(C)CCCNc1cc(C(C)(C)C)nc2c(-c3ccc(Cl)cc3)cnn12	102	58*	35	190*	89*	-1	95*	MEKK2wt confirm=250*;MEKK2mut-MEK5=89*;MEKK3 confirm=112;Apaf-1 inh conf2=38;Rh110 interf inh=25
COCC(=O)O[C@]1(CCN(C)CCCc2nc3ccccc3[nH]2)CCc2cc(F)ccc2[C@@H]1C(C)C	118	54*	19	172*	67*	-2	60*	MEKK2wt confirm=136;MEKK2mut-MEK5=21;MEKK3 confirm=107;Apaf-1 inh conf2=23;Rh110 interf inh=4
O=C1C(NS(=O)(=O)c2ccc(Br)cc2)=C(N2CCCCC2)C(=O)c2ccccc21	100	36	0	94	-32	.	.
COc1ccc(CCNc2ncnc3c2[nH]c2cc(OC)c(OC)cc23)cc1OC	104	6	12	120	12	.	.
Cc1noc(/C=C/c2cccs2)c1S(=O)(=O)N1CCC(C(=O)NCCCN2CCC(C)CC2)CC1	106	40*	57*	186*	49*	0	18	MEKK2wt confirm=115;MEKK2mut-MEK5=7;MEKK3 confirm=103;Apaf-1 inh conf2=16;Rh110 interf inh=7
CN(Cc1nc(-c2ccc(Cl)cc2)no1)C(=O)c1ccc2c(c1)OCO2	.	20	.	.	-9	.	.
